From paper PMC3556274 (Bioconjugate chemistry, 2012)
Non-standard residues stand in square brackets, D forms with d. Residues, ends and D or L forms follow the SMILES beside them. *: point of attachment. DTPA = O=C(O)CN(CCN(CC(=O)O)CC(=O)O)CCN(CC(=O)O)CC(=O)*; Orn = NCCC[C@H](N)C(=O)O; 2Furoyl = O=C(c1ccco1)*

Tests used:
PAR2 [1] = molecular target: T1, PAR2 (Homo sapiens, UniProt P55085); assay: MAPK signaling, immunoblot of pERK/tERK; type: cell-based; conditions: 16HBE14o- cells, 5 min exposure, concentration response 1-10 µM
T1 sequence (P55085 26-397): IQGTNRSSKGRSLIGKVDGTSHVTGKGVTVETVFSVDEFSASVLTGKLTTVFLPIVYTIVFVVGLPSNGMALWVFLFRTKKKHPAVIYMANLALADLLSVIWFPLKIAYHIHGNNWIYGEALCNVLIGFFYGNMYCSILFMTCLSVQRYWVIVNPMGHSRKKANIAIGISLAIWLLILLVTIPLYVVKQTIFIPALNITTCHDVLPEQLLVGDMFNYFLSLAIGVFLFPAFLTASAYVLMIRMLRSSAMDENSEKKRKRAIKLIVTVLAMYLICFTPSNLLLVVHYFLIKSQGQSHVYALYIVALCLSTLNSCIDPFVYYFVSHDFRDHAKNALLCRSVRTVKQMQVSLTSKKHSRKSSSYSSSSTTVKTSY
Method in brief: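 16HBE14o- cells exposed 5 min to test compound at 1–10 µM. ERK1/2 phosphorylation measured by immunoblot as pERK relative to total ERK. Values were compared with matching HBSS control.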

PAR2 [2] = molecular target: T1, PAR2; assay: Ca2+ signaling by digital imaging microscopy in 16HBE14o- cells; type: cell-based; conditions: 5 µM
Method in brief: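 Human bronchial epithelial 16HBE14o- cells (high PAR2 expression) imaged by digital microscopy for [Ca2+]i changes in individual cells over a 3 min run after agonist addition. Concentration response 0.5–25 µM. Read-out: time course of [Ca2+]i rise and percentage of cells in the field responding within 3 min. Each concentration had 3–9 experiments.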

[3] = tested on: control vector-transfected (kNRK) rat kidney cells; assay: Ca2+ signaling in control vector-transfected kNRK cells; type: cell-based
Method in brief: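 Kirsten virus-transformed normal rat kidney cells (low PAR2 expression) transfected with control vector were run alongside PAR2-transfected kNRK cells. [Ca2+]i was imaged by digital microscopy as for the bronchial epithelial cells, scoring the percentage of cells responding within the 3 min run. Comparison was to matched control, n ≥ 4.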

PAR2 [4] = molecular target: T1, PAR2; assay: xCELLigence Real Time Cell Analyzer; type: cell-based; conditions: 16HBE14o- cells
PAR2 [5] = molecular target: T1, PAR2; type: binding; conditions: 16HBE14o- cells, against 300 nM 2-f-LIGRLO-dtpa
Method in brief: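 Live 16HBE14o- cells grown to confluence (37°C, 5% CO2) on BSA/collagen I/fibronectin-coated 96-well plates. Cells were blocked 75 min in 2% BSA in HEPES-buffered HBSS pH 7.4, then given 45 min at 25°C with 300 nM Eu-DTPA-labelled PAR2 agonist plus competitor at 1 nM–600 µM. Three EDTA/Tween/BSA washes followed, then DELFIA enhancement for 40–45 min. Eu TRF read at ex 340/em 615 nm with 400 µs delay. Apparent IC50 from n ≥ 3 per concentration in ≥2 independent plates.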

| Compound | concentration inducing a significant increase in pERK/tERK compared with control (PAR2 [1]) | concentration of peak (maximum) pERK/tERK activation (PAR2 [1]) | time to initial increase in [Ca2+]i (PAR2 [2]) | percentage of cells with Ca2+ signaling ([3]; 2.5 µM) | percentage of cells with Ca2+ signaling ([3]; 5 µM) | concentration that stimulated a maximum Cell Index (PAR2 [4]; RTCA) | agonist properties in the RTCA physiological response assay (PAR2 [4]; acute (10 min) and long-term (4 h) time points) | competition for PAR2 binding (in words) (PAR2 [5]) |
| --- | --- | --- | --- | --- | --- | --- | --- | --- |
| CC[C@H](C)[C@H](NC(=O)[C@H](CC(C)C)NC(=O)c1ccco1)C(=O)NCC(=O)N[C@@H](CCCNC(=N)N)C(=O)N[C@@H](CC(C)C)C(=O)N[C@@H](CCCNC(=O)CN(CCN(CCN(CC(=O)O)CC(=O)O)CC(=O)O)CC(=O)O)C(N)=O [2-f-LIGRLO-dtpa, 2-furoyl-LIGRLO-(diethylenetriaminepentaacetic acid)-NH2] (2Furoyl-LIGRL[Orn](DTPA)-NH2) | 2.5 µM | 10 µM | ≤ 30 s | 0.42% ± 0.42 | 2.98% ± 0.09 | 2.5 µM | full agonist properties |  |
| 3-indoleacetyl-LIGRL-NH2 [3-ia-LIGRL] |  |  |  |  |  |  |  | displayed limited binding |
